In the array DNA melting data of Ke et al. (doi:10.1101/2024.01.08.574731):

Assays:
[1] = melting temperature; fluorescence melt of hairpins on a sequencing array, two-state fit, raised by 9.35 °C to match UV melts; conditions: sodium 0.088 M
Method in brief: (§1)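 With Cy3 and quencher oligos annealed, library hairpins on a sequenced MiSeq flow cell were imaged for Cy3 fluorescence in 50 mM Na-HEPES pH 8.0, 25 mM NaCl, in 2.5 °C steps up to 60 °C. Melting temperature and folding enthalpy were derived from bootstrapped two-state fits of signals normalised to pre-quench Cy3 and to control constructs. Four replicates were combined by inverse variance, with fitted temperatures raised by 9.35 °C to match UV melts.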

[2] = folding enthalpy; higher = less favourable; fluorescence melt of hairpins on a sequencing array, two-state fit; conditions: sodium 0.088 M
Method in brief: as §1

Sequence | Tm [1] | folding enthalpy [2]
GGGACATCGAAAGATCCC (((..(((....)))))) | 36.1 °C | -18.5 kcal/mol
GGGACCCCGAAAGGGCCC (((..(((....)))))) | 58.6 °C | -20.3 kcal/mol
GGGACCCGAAAGGGCCCC (((.(((....))).))) | 67.8 °C | -23.6 kcal/mol
GGGACCGAAAGGTCGCCC ((((((....)))..))) | 57.5 °C | -10.3 kcal/mol
GGGACCGAAAGGTTACCC ((((((....)))..))) | 47 °C | -17.6 kcal/mol
GGGACGCGAAAGCGCCC (((.(((....)))))) | 64.7 °C | -15.4 kcal/mol
GGGACTGCGAAAGCACCC (((..(((....)))))) | 37.3 °C | -9.02 kcal/mol
GGGACTGGAAACAGTTCC ((.((((....)))).)) | 51.4 °C | -36.1 kcal/mol
GGGAGAGAAATCTCCC ((((((....)))))) | 56.4 °C | -35 kcal/mol
GGGAGAGGAAACTCTCCC (((((((....))))))) | 64.8 °C | -42.9 kcal/mol
GGGAGAGGAAACTTTCCC ((((.((....)).)))) | 42.1 °C | -27.3 kcal/mol
GGGAGCCCGAAAGGGCCC (((..(((....)))))) | 58.8 °C | -10.7 kcal/mol
GGGAGCGAAAGCTACCCC ((((((....)))..))) | 59.8 °C | -12 kcal/mol
GGGAGCGAAAGCTCACCC ((((((....)))..))) | 57.2 °C | -11.2 kcal/mol
GGGAGCGAAAGCTCTCCC ((((((....)))..))) | 52.2 °C | -11.8 kcal/mol
GGGAGCGAAAGCTGACCC ((((((....)))..))) | 45.9 °C | -16.5 kcal/mol
GGGAGCGAAAGCTGCCC ((((((....))).))) | 60.5 °C | -15.1 kcal/mol
GGGAGCGGAAACACCCCC (((.(.(....).).))) | 28.2 °C | -16 kcal/mol
GGGAGCTCGAAAGAGCCC (((..(((....)))))) | 57.2 °C | -11.2 kcal/mol
GGGAGGCGAAAGCCCCC (((.(((....)))))) | 66.3 °C | -19.2 kcal/mol
GGGAGGGCGAAAGCCCCC (((..(((....)))))) | 55.3 °C | -10.6 kcal/mol
GGGAGGGGAAACCCCCCC (((.(((....))).))) | 53.3 °C | -38.7 kcal/mol
GGGAGGGGAAACCCTCTC (.(((((....))))).) | 52.2 °C | -20.2 kcal/mol

Sequence | Tm [1] | folding enthalpy [2]
GGGAGGGGAAACCTTCCC ((((.((....)).)))) | 50 °C | -25.1 kcal/mol
GGGAGGGGAAACTCTCCC (((((.(....).))))) | 52 °C | -31.4 kcal/mol
GGGAGTCGAAAGACCCC (((.(((....)))))) | 56.7 °C | -32.7 kcal/mol
GGGAGTGGAAACACCCCC (((.(((....))).))) | 49.2 °C | -19 kcal/mol
GGGATACGAAAGTAACCC (((.(((....))).))) | 51.7 °C | -31.1 kcal/mol
GGGATAGCGAAAGCTCCC (((..(((....)))))) | 50.1 °C | -21.8 kcal/mol
GGGATAGGAAACCATCCC (((((.(....).))))) | 43.3 °C | -30.9 kcal/mol
GGGATCCGAAAGGAACCC (((.(((....))).))) | 56.7 °C | -46.3 kcal/mol
GGGATCGAAAGATGACCC ((((((....)))..))) | 33.6 °C | -27.8 kcal/mol
GGGATCGAAAGATTACCC ((((((....)))..))) | 32.4 °C | -17.4 kcal/mol
GGGATCGGAAACAATCCC (((((.(....).))))) | 40.6 °C | -30.9 kcal/mol
GGGATGAAAATCCC (((((....))))) | 56.5 °C | -28.8 kcal/mol
GGGATGGGAAACCATTCC ((.((((....)))).)) | 50.2 °C | -31.1 kcal/mol
GGGATGGGAAACCGTCTC (.((.((....)).)).) | 36.6 °C | -26.1 kcal/mol
GGGATGTCGAAAGACCCC (((..(((....)))))) | 44.9 °C | -18.8 kcal/mol
GGGATTGAAAAATCCC ((((((....)))))) | 55.8 °C | -43.6 kcal/mol
GGGATTGCGAAAGCACCC (((..(((....)))))) | 41.2 °C | -14.5 kcal/mol
GGGATTGGAAACAATTCC ((.((((....)))).)) | 46.5 °C | -34 kcal/mol
GGGATTGGAAACGATCCC (((((.(....).))))) | 51.9 °C | -43.8 kcal/mol
GGGATTTCGAAAGAACCC (((..(((....)))))) | 30.3 °C | -22.6 kcal/mol
GGGCAACCGAAAGGTCCC (((..(((....)))))) | 44 °C | -16.3 kcal/mol
GGGCAAGCGAAAGCTCCC (((..(((....)))))) | 44.6 °C | -19 kcal/mol
GGGCAAGGAAACCTGCCC (((((.(....).))))) | 57.5 °C | -37.7 kcal/mol
